Laboratory results as given in ChEMBL document CHEMBL3632613, “Pharmacokinetic, pharmacodynamic and metabolic characterization of a brain retentive microtubule (MT)-stabilizing triazolopyrimidine” (Bioorg Med Chem Lett, 2015).
Active and inactive are the calls of the source. The calls are words filed in the database; no cut-off is given here.

Tests used:
[1] = Half life in rat brain at 5 mg/kg, ip; format: ADME, organism-based
QBI293 [2] = test: Cytotoxic activity against human QBI293 cells assessed as reduction in cel viability incubated for 24 hrs by alamar blue assay; format: functional, cell-based
Method in brief: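 QBI293 cells seeded 10,000/well, grown overnight at 37°C, 5% CO2, then exposed in triplicate to a nM–µM range (diluted from 20 mM DMSO stocks; 0.25% DMSO vehicle as 0% toxicity, 100 µM tubercidin as 100%) for 18 h. Alamar Blue was then added at 10% of well volume for another 6 h. Fluorescence read at ex 550/em 590 nm. Percent cytotoxicity was derived from RFUs.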

QBI293 [3] = test: Stabilization of microtubule in human QBI293 cells assessed as increase in acetylated alpha-tubulin up to 1 uM incubated for 4 hrs; format: cell-based
Brain [4] = test: Drug level in rat brain at 5 mg/kg, ip administered as two repeated doses separated by 4 hrs interval; format: ADME, organism-based; details: in vivo
Mus musculus = test: In-vivo stabilization of microtubule in normal mouse assessed as increase in acetylated alpha-tubulin at 5 mg/kg, ip administered as two doses after 1 day; format: functional, organism-based
Brain [5] = test: Drug level in rat brain at 5 mg/kg, ip administered as single dose after 4 hrs; format: ADME, organism-based; details: in vivo
Plasma [6] = test: Drug metabolism in mouse plasma assessed as formation of (S)-3-(4-(5-chloro-7-((1,1,1-trifluoropropan-2-yl)amino)-[1,2,4]triazolo[1,5-a]pyrimidin-6-yl)-3,5-difluorophenoxy)propanoic acid at 5 mg/kg, ip; details: in vivo
Plasma [7] = test: Drug metabolism in mouse plasma assessed as formation of (S)-4-(5-chloro-7-((1,1,1-trifluoropropan-2-yl)amino)-[1,2,4]triazolo[1,5-a]pyrimidin-6-yl)-3,5-difluorophenol at 5 mg/kg, ip; details: in vivo
[8] = Half life in rat plasma at 5 mg/kg, ip; format: ADME, organism-based
[9] = Retention time of the compound in mouse liver microsomes by LC-MS/MS method; format: ADME
Plasma [10] = test: Drug level in mouse plasma treated with at 5 mg/kg, ip cmpound-4 assessed as compound formation; details: in vivo

Structure (SMILES) | half-life [1] [h] | Activity (QBI293 [2]) | inhibition (QBI293 [3]) | Drug uptake (Brain [4]) | Activity (Mus musculus) | Drug uptake (Brain [5]) | Drug metabolism (Plasma [6]) | Drug metabolism (Plasma [7]) | half-life [8] [h] | Retention_time [9] [min] | Drug metabolism (Plasma [10])
C[C@H](Nc1c(-c2c(F)cc(OCCCO)cc2F)c(Cl)nc2ncnn12)C(F)(F)F | 7 | Active | Active | Active | Active | Active | metabolite_detected | metabolite_detected | 2.5 | 6.91 | –
C[C@H](Nc1c(-c2c(F)cc(OCCC(=O)O)cc2F)c(Cl)nc2ncnn12)C(F)(F)F | – | inactive | inactive | – | – | – | – | – | – | 6.9 | metabolite_detected
C[C@H](Nc1c(-c2c(F)cc(O)cc2F)c(Cl)nc2ncnn12)C(F)(F)F | – | inactive | inactive | – | – | – | – | – | – | 6.73 | metabolite_detected
